Consider 96 molecules from ChEMBL document CHEMBL4513216, “Probing the Open Global Health Chemical Diversity Library for Multistage-Active Starting Points for Next-Generation Antimalarials” (ACS Infect Dis, 2020).

A short description of the series: Toxicity liver stage against HepG2, at 10uM. Set-up: test concentration 10 uM, cell line HepG2-A16-CD81EGFP. The class given is cell-based. The following applies: human, HepG2-A16-CD81EGFP cells; read-out: INHIBITION
Put shortly: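 Uninfected HepG2-A16-CD81EGFP cells, 3 × 10^3 per well, 1536-well, plated on prespotted compound at 10 μM final, parasite-free screening media added to match infected plates; puromycin 10 μM positive, DMSO 0.5% negative; run in parallel with 48 h PbLuc assay at 37 °C, 5% CO2; viability by CellTiter-Glo luminescence, normalized to controls.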

For `Cc1cccc(CN2CCN(c3nc(CO)cs3)CC2)c1`, the cytotoxicity at 10 µM was -11.6%.
With `O=C(NCC1CCOC1)c1cc(-c2ccccc2Cl)[nH]n1` (stereo unspecified) the figure was -3.11%; with `CC(C)CCN1CCNC(=O)C1CC(=O)N1CCc2sccc2C1` (stereo unspecified), -7.01%; with `CCN(CC)S(=O)(=O)c1ccc(CNC(=O)c2cc(C)on2)cc1`, 27.4%.
In the case of `O=C(Nc1cnn(CC(=O)N2CCCCO2)c1)c1ccsc1`, the cytotoxicity at 10 µM was -1.23%.
Take `CC(=O)N1CCC2(CC1)CC(N1CCOCC1)c1ccc(C)cc12` (stereo unspecified): the cytotoxicity at 10 µM was -137%.
Then `Fc1cccc(CNc2cncc(-n3cccn3)n2)c1`, with 0.959%; and `CCc1ccc2nc(-c3cnn(C)c3)cc(C(=O)N3CCOCC3)c2c1`, with -2.96%.
With `Cc1ccc(CN(C)C(=O)CCNS(=O)(=O)c2cccnc2)cc1` the figure was -10.6%.
Take `CC(C)Cc1cc(C(=O)N2CCCN(c3ncccn3)CC2)[nH]n1`: the cytotoxicity at 10 µM was 4.57%.
Regarding `Cc1cc(CN2CCC3(CC2)C(=O)NCCN3CC2CC2)oc1C`, the cytotoxicity at 10 µM was -67.5%.
Then `CCn1c(C2CCNCC2)nn(CCn2ccc(C)n2)c1=O`, with 2.6%; and `COCCNC(=O)c1ccc2c(=O)n3c(nc2c1)CCN(C)CC3`, with -1.02%.
With `Cc1nnc2n1CCN(Cc1csc(CC(=O)N(C)C)n1)C2` the figure was -7.08%; with `Cc1cc(F)c(S(=O)(=O)NCCCN2CCC(O)CC2)cc1F`, -25.9%.
Then `CCn1c(-c2ccccc2)nn(CC(=O)NCCc2ccc(C)o2)c1=O`, with -0.545%; and `Cn1ncc2c1CCCC2NCc1cc(Br)cs1` (stereo unspecified), with -0.481%.
Regarding `COc1ccccc1CCN1CCCC(CN(C)Cc2cc(C)n[nH]2)C1` (stereo unspecified), the cytotoxicity at 10 µM was -4.52%.
Then `CNc1nc(C2CCCN(C(=O)C(C)(C)OC)C2)nc2c1CN(C)CC2` (stereo unspecified), with -8.24%.
With `CNC(=O)COc1ccccc1CNC1CCc2nc(C)nn2C1` (stereo unspecified) the figure was 6.56%.
Turning to `COc1ncc(CN(CCCN2CCOCC2)Cc2ccc(C)o2)cn1`, the cytotoxicity at 10 µM was -33%.
Then `Cc1ccc(CN2CCC3(CC2)CC(c2cccnc2)CO3)s1` (stereo unspecified), with -9.7%; and `Cc1ccc(C(=O)N2CCCN(Cc3cccs3)CC2)c(=O)[nH]1`, with 1.45%.
Then `COc1ncnc(N)c1CNCC(C)Oc1ccccc1Cl` (stereo unspecified), with 0.732%; and `CN(C1CCN(C(=O)NCCc2ccc(F)cc2F)CC1)S(C)(=O)=O`, with 12.3%; and `O=c1ncn(-c2cccc(F)c2)c2ncccc12`, with 4.19%.
With `Cc1sc(C(=O)O)cc1S(=O)(=O)Nc1c(F)cccc1-n1cccn1` the figure was -1.37%.
In the case of `CC(=O)NCC1CCN(C(=O)NCCOc2ccc3c(c2)CCC3)CC1`, the cytotoxicity at 10 µM was -5.31%.
With `O=C(NCCc1ccccc1)N1CCCCC1C1OCCO1` (stereo unspecified) the figure was -45.2%.
With `Cc1ccccc1CSCCn1nc2ccccn2c1=O` the figure was 2.57%; with `O=S(=O)(c1cn[nH]c1)N1CCC(O)(CN2CCC(F)(F)CC2)C1` (stereo unspecified), 5.92%.
With `CN(C)C(=O)N1C[C@H]2CC[C@@H](C1)N(C(=O)c1c(Cl)cccc1Cl)C2` the figure was 7.2%.
In the case of `CN1CCN(c2ccc(NS(=O)(=O)c3ccc(Cl)s3)cc2C(=O)O)CC1`, the cytotoxicity at 10 µM is -1.08%.
Then `O=C(NCCNc1ccc(C(F)(F)F)cn1)c1ccc(Cl)cc1F`, with -1.99%; and `CC(O)CN1CCN(C(=O)c2ccc(Cn3cccc3)cc2)CC1` (stereo unspecified), with -5.75%; and `CCc1[nH]c2c(CNc3nccc(N)n3)cc(C)cc2c1C`, with 3.4%.
Take `Cc1cccc2c1nc1n2[C@@H](CNC(=O)c2cnccn2)COC1`: the cytotoxicity at 10 µM was found to be 6.54%.
With `CCN1CC2(CC1=O)CN(Cc1ccoc1)CCN(C(=O)C(C)C)C2` (stereo unspecified) the figure was 9.14%; with `CN(C)C(=O)c1cccc(Nc2cnn(C)c2)c1`, 5.42%; with `CC1(C)CCN1C(=O)c1cc(F)cc2[nH]cnc12`, -7.09%.
With `Cc1cc(-c2cnc(NC3CCCC3)nc2-c2ccoc2C)on1` the figure was 45.7%; with `O=C(C1CC1)N1CCC2(CC1)CNc1ccc(F)cc12`, 11%.
Regarding `CN(C)Cc1cnc(C2CCN(C(=O)c3cc(F)cc(F)c3)C2)[nH]1` (stereo unspecified), the cytotoxicity at 10 µM came to 2.5%.
Then `Cc1cc(N(C)CCCn2cccn2)nc(-c2cccnc2)n1`, with 16.3%.
With `CCc1cnc(NCC2OCCc3ccccc32)nc1` (stereo unspecified) the figure was -3.6%; with `COCCN1C[C@@H]2CN(c3ncc(F)cn3)C[C@@H]2C1=O`, 9.49%.
With `Cc1nn(C)c(N2CCOCC2)c1CNC(C(N)=O)c1ccccc1` (stereo unspecified) the figure was -6.86%.
On to `COCc1cnc2n1CCN(C(=O)C1=CCCC1)C2C` (stereo unspecified), for which the cytotoxicity at 10 µM worked out at 2.75%.
Then `COc1cc2c(cc1CNC(=O)Cc1ccc(C)nc1)OC(C)C2` (stereo unspecified), with -6.47%; and `COCCCNC(=O)N1CCCC(c2nncn2C)C1` (stereo unspecified), with -19.7%.
Regarding `CC(C)c1cc(C2CCCN2Cc2nc(-c3ccco3)no2)no1` (stereo unspecified), the cytotoxicity at 10 µM is -3.45%.
With `Cc1ccsc1CN1C[C@@H]2CN(Cc3cccnc3)CCO[C@@H]2C1` the figure was 8%.
In the case of `CCc1nsc(N2CCCN(C(=O)c3ccsc3)CC2)n1`, the cytotoxicity at 10 µM amounted to 5.73%.
Then `CCc1ccc(CN2CCC(=O)N(CC3CC3)C(C(C)C)C2)nc1` (stereo unspecified), with 2.08%; and `CS(=O)(=O)c1cn[nH]c1C1CCCN(C(=O)CN2CCOCC2)C1` (stereo unspecified), with -22.8%; and `OCC1(CC2CCCCO2)CCN(c2cnc3ccccc3n2)CC1` (stereo unspecified), with 21.1%.
With `CCc1nc2n(n1)CC(NCc1cnc(-c3ccccc3)nc1)CC2` (stereo unspecified) the figure was 0.702%.
With `O=C(COc1ccccc1)N1CCCC1c1ccc[nH]1` (stereo unspecified) the figure was -0.575%; with `CC1(C)CN(CC(O)C(C)(C)C)C(=O)CN(C(=O)c2ccccc2)C1` (stereo unspecified), -6.87%.
Consider `CC(C)N(Cc1ccc(Cl)c(Cl)c1)C(=O)Cn1cncn1`, for which the cytotoxicity at 10 µM came to 4.19%.
In the case of `CN(C)c1cc(CNC(=O)Nc2ccc(F)cc2)ccn1`, the cytotoxicity at 10 µM was determined as 0.0418%.
With `Cc1ccc(C(=O)N2CCCC(CNS(C)(=O)=O)C2)o1` (stereo unspecified) the figure was -16%.
With `Cc1cc(C(=O)O)ccc1NS(=O)(=O)c1c(C)nn(C(C)C)c1C` the figure was 5.31%; with `COCC(=O)NCCc1ccc(I)s1`, 11.3%.
With `O=C(NCCS(=O)(=O)N1CCN(c2ncccn2)CC1)C1CCCC1` the figure was -3.91%; with `COCc1ncc(CN2CCC(Oc3ccc(OC)cc3)CC2)cn1`, -5.72%.
In the case of `Cc1ccc(S(=O)(=O)NC(=O)c2cc(S(C)(=O)=O)ccc2C)s1`, the cytotoxicity at 10 µM stood at 14.1%.
Then `CC(C)(C)N1CC(C(=O)NCc2cn3cccnc3n2)CC1=O` (stereo unspecified), with -0.591%; and `Cc1nc(NC2CCOCC2)cc(C2CCN2S(C)(=O)=O)n1` (stereo unspecified), with 2.31%; and `CCOc1cc(/C=C/c2ncc(C(=O)O)s2)cc(Cl)c1OC`, with 8.13%.
Then `CC(=O)N1CCC(CCNC(C)Cc2ccc(F)cc2)CC1` (stereo unspecified), with -11.4%; and `NC(=O)C1CCN(c2nccc(-c3c[nH]nc3C3CCCCC3)n2)CC1`, with -10.6%; and `N#Cc1ccc(C(=O)N2CCn3c(Cn4cccn4)cnc3C2)cc1`, with 3.09%.
With `CCOCc1ccccc1NC(=O)NCC(c1cnn(C)c1)N(C)C` (stereo unspecified) the figure was 3.96%; with `COCC(O)CN(C)c1ccnc2ccc(Cl)cc12` (stereo unspecified), -5.93%.
As for `CCS(=O)(=O)N1Cc2ccccc2CC1C(=O)OCc1c(C)noc1C` (stereo unspecified), the cytotoxicity at 10 µM is -9.26%.
Then `CC(=O)c1cc(Br)cc(F)c1OCC(=O)NC(C)C`, with -9.46%; and `CCCc1cc(NC(=O)c2ccc(Cl)c(N3CCNC3=O)c2)n[nH]1`, with -4.55%.
With `COc1cccc(CCNS(=O)(=O)c2ccc(NC(C)=O)cc2)c1` the figure was 1.54%.
On to `Cc1ccc(CN2CCN(C3CCC3)CC2CCO)o1` (stereo unspecified), for which the cytotoxicity at 10 µM is -2.46%.
For the molecule `CCC(=O)CNC(=O)CCn1nc2ccccn2c1=O`, the cytotoxicity at 10 µM is 9.5%.
As to `c1ccc(-c2nnn3c2COC(CNCc2ccccn2)C3)cc1` (stereo unspecified), the cytotoxicity at 10 µM turned out to be 0.595%.
Then `CS(=O)(=O)N1CC[C@H]2OCC[C@@]2(C(=O)NCC2CC2)C1`, with -98.2%.
Consider `Cc1ccc(NC(=O)C2CSCN2C(=O)c2cnccn2)cc1C` (stereo unspecified), for which the cytotoxicity at 10 µM is -8.3%.
With `CN(c1ccc(C(=O)NCCN2CCOCC2)c(Cl)c1)S(C)(=O)=O` the figure was -11.1%; with `O=C(COC[C@H]1CC[C@H]2[C@H](CCN2c2ccccn2)O1)N1CCCC1`, 0.748%; with `O=C(C[C@@H]1COC[C@H]2CN(C(=O)c3ccccn3)C[C@@H]12)N1CCCC1`, -104%.
Consider `CCn1cc(NC(=O)c2cccc(CN3C[C@@H](C)O[C@@H](C)C3)c2)nn1`, for which the cytotoxicity at 10 µM amounted to 1.31%.
Then `CN(Cc1nnc(C2CC2)n1C)S(=O)(=O)Cc1ccccc1F`, with 16.8%; and `Cc1nccn1CCC1CCCCN1C(=O)c1ccc2nonc2c1` (stereo unspecified), with -6.55%; and `CCc1noc(C(C)N(C)Cc2ccc(OC)c(OC)c2)n1` (stereo unspecified), with -7.13%.
Then `Cn1cc(C(=O)Nc2ccc(CC(=O)NC3CC3)cc2)nn1`, with -7.42%.
With `CCS(=O)(=O)CCNC(=O)[C@@]12CNC[C@@H]1CN(C1CCCC1)C2`, the cytotoxicity at 10 µM was -20.3%.
Then `Cn1c(C(F)(F)F)nn(CCNC(=O)CSCc2ccccc2)c1=O`, with -24%; and `CC(=O)N1C[C@@H]2C(=O)N(C)C3(CCN(C(=O)C(C)C)CC3)[C@@H]2C1`, with 0.434%; and `CC(O)(CN1CCC(O)CC1)c1cccc(C(F)(F)F)c1` (stereo unspecified), with -0.0552%.
